From ChEMBL document CHEMBL4251654, “Structure-based design of human immuno- and constitutive proteasomes inhibitors” (Eur J Med Chem, 2018)
Active and inactive are the calls of the source. The calls are words filed in the database; no cut-off is given here.

What was measured:
[1] = molecular target: T1, Proteasome Macropain subunit MB1 (Homo sapiens, UniProt P28074); experiment: Inhibition of human 20S constitutive proteasome beta-5 using Suc-LLVY-AMC as substrate incubated for 15 mins measured for 45 mins by fluorescence assay
T1 sequence (P28074 whole entry): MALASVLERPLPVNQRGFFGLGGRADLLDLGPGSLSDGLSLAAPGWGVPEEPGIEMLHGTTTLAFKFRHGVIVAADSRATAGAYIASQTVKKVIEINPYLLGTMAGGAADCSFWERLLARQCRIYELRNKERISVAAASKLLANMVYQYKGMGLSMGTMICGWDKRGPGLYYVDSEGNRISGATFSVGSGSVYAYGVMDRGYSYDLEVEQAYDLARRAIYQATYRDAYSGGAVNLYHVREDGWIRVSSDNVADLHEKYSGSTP
Procedure, shortened: (§1)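 Human 20S cCP or iCP (0.3 nM) was exposed to compound (0.001-50 μM) for 15 min in pH 8 buffer of 20 mM Tris-HCl, 10% glycerol, 0.01% SDS, 2% DMSO. Suc-LLVY-AMC at 20 μM followed. Fluorescence (ex 360/em 460 nm) was read 45 min at 37 °C versus untreated enzyme.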

[2] = molecular target: T2, Proteasome component C5 (Homo sapiens) (UniProt P20618); experiment: Inhibition of human 20S constitutive proteasome beta-1 at 50 uM using Z-LLE-betaNA as substrate incubated for 15 mins measured for 45 mins by fluorescence assay relative to control
T2 sequence (whole entry): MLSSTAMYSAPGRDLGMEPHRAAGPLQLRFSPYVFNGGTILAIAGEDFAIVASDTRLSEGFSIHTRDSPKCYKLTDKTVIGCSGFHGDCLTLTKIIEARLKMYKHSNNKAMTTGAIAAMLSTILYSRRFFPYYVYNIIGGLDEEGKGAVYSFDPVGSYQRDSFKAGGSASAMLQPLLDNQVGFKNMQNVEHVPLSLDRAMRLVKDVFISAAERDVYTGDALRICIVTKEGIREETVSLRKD
Procedure, shortened: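 Human 20S constitutive proteasome, 0.3 nM, was preincubated 15 min with compound (0.001-50 μM) in pH 8 Tris-HCl 20 mM, 10% glycerol, 0.01% SDS, 2% DMSO. Z-LLE-βNA at 50 μM was added. βNA fluorescence (ex 340/em 404 nm) was monitored 45 min at 37 °C against an untreated control.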

[3] = molecular target: T3, Proteasome subunit beta type-10 (Homo sapiens, UniProt P40306); experiment: Inhibition of human 20S immunoproteasome beta-2 using BocLRR-AMC as substrate incubated for 15 mins measured for 45 mins by fluorescence assay
T3 sequence (P40306 whole entry): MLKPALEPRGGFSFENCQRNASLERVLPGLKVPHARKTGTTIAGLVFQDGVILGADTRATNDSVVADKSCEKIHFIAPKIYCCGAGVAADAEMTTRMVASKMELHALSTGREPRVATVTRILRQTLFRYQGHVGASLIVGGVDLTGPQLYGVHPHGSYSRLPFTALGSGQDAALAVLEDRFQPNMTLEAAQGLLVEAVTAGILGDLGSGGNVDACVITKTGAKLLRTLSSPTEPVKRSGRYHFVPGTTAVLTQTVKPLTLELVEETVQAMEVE

[4] = molecular target: T4, Proteasome subunit beta type-10 (Homo sapiens) (UniProt P40306); experiment: Inhibition of human 20S immunoproteasome beta-2 at 50 uM using BocLRR-AMC as substrate incubated for 15 mins measured for 45 mins by fluorescence assay relative to control
T4 sequence (whole entry): T3 sequence (P40306 whole entry)

[5] = molecular target: T5, Proteasome Macropain subunit MB1 (Homo sapiens) (UniProt P28074); experiment: Inhibition of human 20S constitutive proteasome beta-5 at 50 uM using Suc-LLVY-AMC as substrate incubated for 15 mins measured for 45 mins by fluorescence assay relative to control; procedure, shortened: as §1
T5 sequence (whole entry): T1 sequence (P28074 whole entry)

[6] = molecular target: T6, Proteasome subunit beta type-8 (Homo sapiens) (UniProt P28062); experiment: Inhibition of human 20S immunoproteasome beta-5 at 50 uM using Suc-LLVY-AMC as substrate incubated for 15 mins measured for 45 mins by fluorescence assay relative to control; procedure, shortened: as §1
T6 sequence (whole entry): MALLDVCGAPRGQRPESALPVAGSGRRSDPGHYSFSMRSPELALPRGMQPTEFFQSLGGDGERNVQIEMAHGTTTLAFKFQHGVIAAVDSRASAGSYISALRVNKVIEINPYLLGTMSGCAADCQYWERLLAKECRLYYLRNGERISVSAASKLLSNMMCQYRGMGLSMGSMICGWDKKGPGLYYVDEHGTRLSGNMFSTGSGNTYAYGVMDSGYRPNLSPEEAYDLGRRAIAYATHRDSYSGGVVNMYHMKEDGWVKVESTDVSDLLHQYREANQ

[7] = molecular target: Proteasome Macropain subunit (Homo sapiens) (UniProt P49721); experiment: Inhibition of human 20S constitutive proteasome beta-2 at 50 uM using BocLRR-AMC as substrate incubated for 15 mins measured for 45 mins by fluorescence assay relative to control
Procedure, shortened: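 Purified human 20S proteasome (cCP or iCP), 0.3 nM, preincubated 15 min with compound (0.001-50 μM) in pH 8 buffer of 20 mM Tris-HCl, 10% glycerol, 0.005% Triton X-100, 2% DMSO. Then Boc-LRR-AMC at 50 μM was added. AMC fluorescence (ex 360/em 460 nm) was followed 45 min at 37 °C. Activity is relative to an untreated control.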

[8] = molecular target: T7, Proteasome subunit beta type-9 (Homo sapiens) (UniProt P28065); experiment: Inhibition of human 20S immunoproteasome beta-1 at 50 uM using Ac-PAL-AMC as substrate incubated for 15 mins measured for 45 mins by fluorescence assay relative to control
T7 sequence (whole entry): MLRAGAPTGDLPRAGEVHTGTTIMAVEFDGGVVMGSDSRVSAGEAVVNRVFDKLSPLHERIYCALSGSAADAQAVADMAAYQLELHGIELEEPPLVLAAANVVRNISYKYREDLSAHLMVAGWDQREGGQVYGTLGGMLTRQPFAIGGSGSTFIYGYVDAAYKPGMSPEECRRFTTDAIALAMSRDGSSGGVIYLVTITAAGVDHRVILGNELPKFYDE
Procedure, shortened: (§2)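 Human 20S immunoproteasome (0.3 nM) was given 15 min with compound (0.001-50 μM) in pH 8 buffer of 20 mM Tris-HCl, 10% glycerol, 0.01% SDS, 2% DMSO. Ac-PAL-AMC at 50 μM was the substrate. Fluorescence (ex 360/em 460 nm) was followed 45 min at 37 °C relative to control.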

[9] = molecular target: T8, Proteasome subunit beta type-9 (Homo sapiens, UniProt P28065); experiment: Inhibition of human 20S immunoproteasome beta-1 using Ac-PAL-AMC as substrate incubated for 15 mins measured for 45 mins by fluorescence assay; procedure, shortened: as §2
T8 sequence (P28065 whole entry): T7 sequence (whole entry)

[10] = molecular target: T9, Proteasome subunit beta type-8 (Homo sapiens, UniProt P28062); experiment: Inhibition of human 20S immunoproteasome beta-5 using Suc-LLVY-AMC as substrate incubated for 15 mins measured for 45 mins by fluorescence assay; procedure, shortened: as §1
T9 sequence (P28062 whole entry): T6 sequence (whole entry)

Sequence of Proteasome Macropain subunit (Homo sapiens) (P49721 whole entry): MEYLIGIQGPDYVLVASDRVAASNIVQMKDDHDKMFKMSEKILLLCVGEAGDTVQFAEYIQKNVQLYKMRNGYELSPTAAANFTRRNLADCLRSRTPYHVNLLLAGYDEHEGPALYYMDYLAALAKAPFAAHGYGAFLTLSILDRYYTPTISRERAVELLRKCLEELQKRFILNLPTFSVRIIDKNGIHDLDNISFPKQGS

COC(=O)CCNC(=O)[C@H](C[C@]1(O)C(=O)Nc2ccccc21)NC(=O)[C@H](C)NC(=O)[C@H](Cc1ccc(OCc2ccccc2)cc1)NC(=O)OC(C)(C)C
IC50 [1]: 64 µM | inhibition [2]: 15% | IC50 [3]: 106 µM | inhibition [4]: > 85% | inhibition [5]: > 85% | inhibition [6]: 31% | inhibition [7]: 14% | inhibition [8]: 17%

C[C@H](NC(=O)[C@H](Cc1ccc(OCc2ccccc2)cc1)NC(=O)OC(C)(C)C)C(=O)N[C@@H](C[C@]1(O)C(=O)Nc2ccccc21)C(=O)NCCC1CCCCC1
IC50 [1]: 2.8 µM | inhibition [2]: > 85% | IC50 [9]: 3.5 µM | inhibition [4]: 19% | inhibition [5]: > 85% | inhibition [6]: > 85% | IC50 [10]: 2.7 µM | inhibition [7]: 36% | inhibition [8]: > 85%

C[C@H](O)[C@@H](NC(=O)OCc1ccccc1)C(=O)N[C@@H](C[C@]1(O)C(=O)Nc2ccccc21)C(=O)NCc1ccccc1
IC50 [1]: 0.88 µM | inhibition [2]: 20% | IC50 [9]: 24.6 µM | inhibition [4]: inactive | inhibition [5]: > 85% | inhibition [6]: > 85% | IC50 [10]: 0.572 µM | inhibition [7]: inactive | inhibition [8]: > 85%

CC(C)(C)OC(=O)N[C@@H](Cc1ccc(OCc2ccccc2)cc1)C(=O)NCC(=O)N[C@@H](C[C@]1(O)C(=O)Nc2ccccc21)C(=O)NCc1ccccc1
IC50 [1]: 6.2 µM | inhibition [2]: > 85% | IC50 [9]: 12.6 µM | IC50 [3]: 8.9 µM | inhibition [4]: > 85% | inhibition [5]: > 85% | inhibition [6]: > 85% | IC50 [10]: 7.8 µM | inhibition [7]: > 85% | inhibition [8]: > 85%

NC(=O)C[C@H](NC(=O)OCc1ccccc1)C(=O)N[C@@H](C[C@]1(O)C(=O)Nc2ccccc21)C(=O)NCc1ccccc1
IC50 [1]: 0.36 µM | inhibition [2]: inactive | inhibition [4]: inactive | inhibition [5]: > 85% | inhibition [6]: > 85% | IC50 [10]: 0.42 µM | inhibition [7]: inactive | inhibition [8]: inactive

C[C@H](NC(=O)[C@H](Cc1ccc(OCc2ccccc2)cc1)NC(=O)OC(C)(C)C)C(=O)N[C@@H](C[C@]1(O)C(=O)Nc2ccccc21)C(=O)NCCC(=O)O
inhibition [2]: 19% | IC50 [3]: 22 µM | inhibition [4]: > 85% | inhibition [5]: 18% | inhibition [6]: 14% | inhibition [7]: > 85% | inhibition [8]: 17%

C[C@@H](NC(=O)[C@H](Cc1ccc(OCc2ccccc2)cc1)NC(=O)OC(C)(C)C)C(=O)N[C@@H](C[C@]1(O)C(=O)Nc2ccccc21)C(=O)NCc1ccccc1
IC50 [1]: 9.2 µM | inhibition [2]: > 85% | IC50 [9]: 12.5 µM | IC50 [3]: 21.4 µM | inhibition [4]: > 85% | inhibition [5]: > 85% | inhibition [6]: > 85% | IC50 [10]: 13.2 µM | inhibition [7]: > 85% | inhibition [8]: > 85%

C[C@H](NC(=O)OCc1ccccc1)C(=O)N[C@@H](C[C@]1(O)C(=O)Nc2ccccc21)C(=O)NCc1ccccc1
IC50 [1]: 5.1 µM | inhibition [2]: inactive | IC50 [9]: 45 µM | inhibition [4]: inactive | inhibition [5]: > 85% | inhibition [6]: > 85% | IC50 [10]: 3.96 µM | inhibition [7]: inactive | inhibition [8]: > 85%

C[C@H](NC(=O)[C@H](Cc1ccc(OCc2ccccc2)cc1)NC(=O)OC(C)(C)C)C(=O)N[C@@H](C[C@]1(O)C(=O)N(C)c2ccccc21)C(=O)NCc1ccccc1
IC50 [1]: 5.1 µM | inhibition [2]: > 85% | IC50 [9]: 10.3 µM | inhibition [4]: 27% | inhibition [5]: > 85% | inhibition [6]: > 85% | IC50 [10]: 3.93 µM | inhibition [7]: 19% | inhibition [8]: > 85%

C[C@H](NC(=O)[C@H](Cc1ccc(OCc2ccccc2)cc1)NC(=O)OC(C)(C)C)C(=O)N[C@@H](C[C@]1(O)C(=O)Nc2ccccc21)C(=O)NC(c1ccccc1)c1ccccc1
IC50 [1]: 1.74 µM | inhibition [2]: > 85% | IC50 [9]: 4 µM | inhibition [4]: inactive | inhibition [5]: > 85% | inhibition [6]: > 85% | IC50 [10]: 2.7 µM | inhibition [7]: 30% | inhibition [8]: > 85%

NCCCC[C@H](NC(=O)[C@@H](N)Cc1ccc(OCc2ccccc2)cc1)C(=O)N[C@@H](C[C@]1(O)C(=O)Nc2ccccc21)C(=O)NCc1ccccc1
IC50 [1]: 2.9 µM | inhibition [2]: > 85% | IC50 [9]: 4.3 µM | IC50 [3]: 0.82 µM | inhibition [4]: > 85% | inhibition [5]: > 85% | inhibition [6]: > 85% | IC50 [10]: 3.8 µM | inhibition [7]: > 85% | inhibition [8]: > 85%

C[C@H](NC(=O)[C@H](Cc1ccc(OCc2ccccc2)cc1)NC(=O)OC(C)(C)C)C(=O)N[C@@H](C[C@]1(O)C(=O)Nc2ccccc21)C(=O)NCC1CCCCC1
IC50 [1]: 4.3 µM | inhibition [2]: > 85% | IC50 [9]: 4.8 µM | IC50 [3]: 16 µM | inhibition [4]: > 85% | inhibition [5]: > 85% | inhibition [6]: > 85% | IC50 [10]: 5.2 µM | inhibition [7]: > 85% | inhibition [8]: > 85%

C[C@H](NC(=O)[C@H](Cc1ccc(OCc2ccccc2)cc1)NC(=O)OC(C)(C)C)C(=O)N[C@@H](C[C@@]1(O)C(=O)N(C)c2ccccc21)C(=O)NCc1ccccc1
IC50 [1]: 6.8 µM | inhibition [2]: > 85% | IC50 [9]: 8.9 µM | inhibition [4]: 18% | inhibition [5]: > 85% | inhibition [6]: > 85% | IC50 [10]: 6.1 µM | inhibition [7]: 56% | inhibition [8]: > 85%

C[C@H](NC(=O)[C@H](Cc1ccc(OCc2ccccc2)cc1)NC(=O)OC(C)(C)C)C(=O)N[C@@H](C[C@]1(O)C(=O)Nc2ccccc21)C(=O)NCCc1ccccc1
IC50 [1]: 6 µM | inhibition [2]: > 85% | IC50 [9]: 7.31 µM | inhibition [4]: 26% | inhibition [5]: > 85% | inhibition [6]: > 85% | IC50 [10]: 6.5 µM | inhibition [7]: 45% | inhibition [8]: > 85%
